# Rows were chosen to be rich in hits. Some 4.3% of all compounds tested hit in one or more screens of this group.
# UBC9 SUMO inh = inhibitors of in vitro SUMOylation cascade, primary screen, biochemical, HTRF, uHTS; HTRF SUMOylation assay, SAE1/SAE2 + UBC9; inhibition, % at 35 µM; actives 0.36% (n = 290,000); SUMO-conjugating enzyme UBC9 (Homo sapiens), P63279; in the data active means inhibition above about 50%, passing the limit was not always enough
# ALR H2O2 inh = inhibitors of human ALR sulfhydryl oxidase, primary screen, biochemical, H2O2 detection, HRP-luminol luminescence, single point. FAD-linked sulfhydryl oxidase ALR (Homo sapiens), P55789. actives 3.8% (n = 290,000). AID 485317, 2010. purified ALR, DTT oxidation. inhibition, % (no concentration beside the values);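 active means mean replicate inhibition above about 79%, with every replicate also reaching it, limit read from the data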
# UBC13 inh = UBC13 polyubiquitin chain formation inhibitors, primary screen, biochemical, TR-FRET, uHTS; Ubiquitin-conjugating enzyme E2 N (Homo sapiens), P61088; actives 0.47% (n = 330,000); AID 485273, 2010; inhibition, % at 20 µM; in the data active means inhibition above about 45%, passing the limit was not always enough
# Rin1 Abl inh = inhibitors of Rin1-Abl protein binding, primary screen, biochemical, TR-FRET; inhibition, % at 7.35 µM; actives 0.4% (n = 360,000); AID 588664, 2011; in the data active means inhibition above about 5%, passing the limit was not always enough
# RBBP9 inhibitor = human RBBP9 inhibitors, primary screen, biochemical, fluorescence polarization, FP-Rh probe, HTS; recombinant RBBP9; inhibition, % at 7.94 µM; actives 0.2% (n = 220,000); AID 1515, 2009;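 active means inhibition above the campaign mean of all tested compounds plus 3 SD, cut at about 14% in these data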;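 further: plate controls were DMSO wells with RBBP9 for no effect and wells lacking RBBP9 protein for full effect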
#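 Material: RBBP9 protein. Amount: RBBP9 at 2.5 µM in dispensed solution, before mixing. Schedule: 30 min then 45 min, 25 °C. Medium: Tris buffer pH 8.0, NaCl, Pluronic. Measured by: fluorescence polarization. Measure: percent inhibition from mP, scaled between DMSO and no-protein wells. Replication: one well per compound.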
# PREPL inhibitor = PREPL enzyme inhibitors, primary screen, biochemical, fluorescence polarization | actives 0.68% (n = 320,000) | inhibition, % at 5.96 µM | recombinant PREPL, fluorescence polarization activity-based probe | Prolyl endopeptidase-like (Homo sapiens), Q4J6C6; in the data active means inhibition above about 43%;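 further: 0% = enzyme with DMSO and 100% = wells lacking enzyme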
# * = called active by the depositor; · = not tested or not shown.
SMILES,UBC9 SUMO inh,ALR H2O2 inh,UBC13 inh,Rin1 Abl inh,RBBP9 inhibitor,PREPL inhibitor
Cc1cccc(N2CCN(C(=O)CCCSc3nc4ccccc4[nH]3)CC2)c1C,-25.5,-0.3,9.7,-1.2,-3.4,-1.7
COc1cc(C(=O)NCC(c2ccco2)N2CCc3ccccc32)cc(OC)c1OC (stereo unspecified),·,92.8*,-3.6,-4.4,·,4.0
Cc1cc(C(=O)Nc2ccc(Cl)cc2)c(C)n1-c1ccccc1,87.5*,-4.8,0.7,0.7,-7.7,6.7
COc1cccc(OC)c1C(=O)OCc1c(-c2ccccc2)ncc2ccccc12,·,-1.8,-13.3,2.8,·,0.9
Cc1nc(N2CCN(C)CC2)c2c(C)c(C(=O)Nc3ccc(C)c(F)c3)sc2n1,-16.4,96.1*,13.8,-0.3,-11.3,30.4
CC(C)c1ccc(NC2CCCN(C(=O)c3ccnc(Cl)c3)C2)cc1 (stereo unspecified),3.0,54.2,-2.1,0.7,·,4.6
O=C(O)Cc1ccc(NC(=O)c2ccc3c(c2)C(=O)N(Cc2ccco2)C3=O)cc1,-0.6,-0.3,-10.6,-5.2,·,-4.3
O=C(Nc1ccc(O)cc1)C1CCCN1S(=O)(=O)c1ccc(F)cc1 (stereo unspecified),-0.3,98.2*,-1.3,-3.1,-3.6,1.0
CC(=O)OCCNc1cc(N2CCN(C)CC2)c2noc3c2c1C(=O)c1ccccc1-3,-0.3,·,·,-27.1,-1.6,·
COc1ccc(-n2c(N)c(C(=O)Nc3c(C)n(C)n(-c4ccccc4)c3=O)c3nc4ccccc4nc32)cc1,25.7,-11.8,-4.6,4.1,6.7,-0.8
CCC1(CC)SC(N)=NC1=O,·,·,·,-1.9,·,·
CCc1nn(CC(=O)NCCCN2CCN(CC)CC2)c(=O)c2cc3occc3n12,7.4,-1.0,-7.2,0.3,·,-3.3
Cc1ccc(C)c(OCCC(=O)Nc2ccc(S(=O)(=O)N3CCCC3)cc2)c1,·,·,9.7,5.1,·,11.7
Cc1c(O)ccc2c(CN3CCOCC3)cc(=O)oc12,43.2,88.1*,10.3,-4.5,·,9.5
CCc1ccc(N2C(=O)Cc3c2nc(N)c(C#N)c3N)cc1,2.7,-64.4,-5.5,-5.7,9.0,43.6*
COc1ccc(-c2n[nH]c(=S)o2)c(OC)c1,22.6,89.6*,5.3,-4.7,-5.3,7.4
O=C(O)COc1ccccc1/C=N/NC(=O)CSc1nnc(SCc2cccc3ccccc23)s1,22.8,96.7*,11.3,-2.6,5.9,-49.8
Cc1ccccc1C(=O)Nc1ccc(-c2nc3ccc(C(=O)c4ccccc4)cc3[nH]2)cc1,-2.8,-0.1,-3.9,8.5*,-45.1,1.3
Cc1cc(C(=O)CCl)c(C)n1Cc1ccco1,16.0,96.8*,9.3,2.0,4.6,4.3
O=S(=O)(c1cccc(-c2cn3cccnc3n2)c1)N1CCCCCC1,22.1,-3.0,10.3,1.3,-6.2,2.0
Cc1ccc(NC(=O)COC(=O)C2(CC(=O)NC(C)C)CCCC2)cc1C,·,2.1,-0.1,0.9,·,24.8
S=c1[nH]nc(CCc2ccccc2)n1-c1ccccc1,15.4,-2.7,6.3,1.2,-6.4,-3.7
S=c1[nH]nc(Cc2noc3ccccc23)n1-c1ccc(Cl)cc1,1.7,92.3*,-12.3,2.6,-1.9,-1.6
O=C(CSc1nnc2n1CCCN2)c1ccc([N+](=O)[O-])cc1,0.9,97.4*,-0.6,-2.9,-3.8,-0.2
COC1CCCN(C(=O)c2ccc(OC3CCN(S(=O)(=O)N(C)C)CC3)cc2)C1 (stereo unspecified),1.4,0.9,-4.4,-1.6,·,0.1
SMILES,UBC9 SUMO inh,ALR H2O2 inh,UBC13 inh,Rin1 Abl inh,RBBP9 inhibitor,PREPL inhibitor
C#C[C@]1(O)CCC2C3CCC4=CC(=O)CC[C@@H]4C3CC[C@@]21C (stereo partly specified),-14.7,-8.9,-4.6,1.9,·,12.4
O=C(Nc1ccc(F)cc1)Oc1ccc[nH]c1=O,98.6*,-6.4,2.5,-2.2,-2.5,11.8
O=C(CCN1CCCCC1=O)NC1CCCc2c1cnn2-c1ccccc1F (stereo unspecified),3.3,-4.5,-2.5,-2.6,·,19.0
CCCCCCN1C=CC=C/C1=C/C=C(C#N)C#N,8.0,86.8*,-66.8,-13.1,-1.0,-5.3
CCN1CCCc2cc(CN(CCN3CCOCC3)C(=S)Nc3ccccc3C)ccc21,-2.3,98.7*,5.7,-0.7,-1.4,4.9
O=C(NCCN1CCOCC1)c1ccccc1N1C(=O)[C@@H]2Cc3c([nH]c4ccccc34)C(c3ccccc3)N2C1=O (stereo partly specified),13.1,99.2*,5.5,2.3,·,4.3
S=c1nc(-c2ccco2)[nH][nH]1,-6.6,98.7*,1.8,-2.9,-13.6,-3.4
CC1(C(=O)NS(=O)(=O)c2cccc(OC(F)F)c2)CCN1C(=O)CC(c1ccccc1)c1ccccc1 (stereo unspecified),·,·,·,-3.0,·,·
O=C(O)CSc1c2c(nc3cc(C(=O)Nc4cccc(C(F)(F)F)c4)ccc13)CCC2,-4.8,95.8*,10.6,-3.0,·,-10.1
CCCCNC(=O)CC1N=C2c3ccccc3N=C(SCC(=O)Nc3cccc(OC)c3)N2C1=O (stereo unspecified),23.9,84.0*,-4.3,3.2,4.9,2.2
O=C(CSc1nccc(=O)[nH]1)Nc1ccc(Oc2ccccc2)cc1,0.3,-6.8,4.3,1.2,·,-0.9
Cn1c(=O)n(Cc2ccco2)c(=N)c2c3c(sc21)CCC3,17.1,76.5*,4.2,-2.1,3.0,8.3
Cc1ccc(C(=O)NC(=S)NNS(=O)(=O)c2ccc(C)cc2)cc1,-3.7,97.2*,-34.0,-0.4,-9.0,2.9
CCCCC1CC(CSC(=N)N)OC1=O (stereo unspecified),-20.4,-3.7,7.4,3.6,-1.8,-0.9
COC(=O)C1=C(C(=O)OC)[C@@H]2N(C)c3ccc(OC)cc3[C@@]23C[C@@H](C(=O)OC)N=C3N1,-14.6,77.1*,5.6,-0.5,·,2.9
CC(C)Oc1ccc(S(=O)(=O)N2CCOCC2)cc1NC(=O)C(C)Oc1ccc(F)cc1 (stereo unspecified),·,-2.0,0.8,0.7,·,-0.9
COc1ccc(-c2nc(CSCC(=O)N3CCN(c4cccc(C)c4)C(C)C3)c(C)o2)cc1OC (stereo unspecified),1.3,99.3*,5.4,5.7,-7.4,15.1
COc1ccc(-c2c[n+]3c4n2CCCCC4=C(c2ccc(Br)cc2)C3)cc1,4.0,3.8,·,0.9,-4.1,49.2*
CNc1nc2ccccc2n1CC(=O)c1ccccc1,-1.0,41.4,2.7,-0.2,·,·
CCn1c(Cc2ccccc2)n[nH]c1=S,26.1,28.7,-0.1,-2.7,-9.8,4.2
O=C(NC(Cc1ccccc1)C(=O)O)/C(=C/c1cccc([N+](=O)[O-])c1)NC(=O)c1cccc(Br)c1 (stereo unspecified),-2.6,98.0*,1.5,5.2,·,2.2
Cc1ccc(-c2nc3cnccn3c2Nc2ccccc2)o1,16.6,98.2*,12.5,2.2,·,-2.1
